According to ChEMBL document CHEMBL3785007 (Drug Metabol Drug Interact, 2011):

What was measured:
Homo sapiens [1] = assay: AUC in healthy Chinese subject (8 subjects) with homozygous mutant of NAT2 genotype assessed as N-acetylisoniazid at 300 mg, po administered after overnight fast by HPLC method; type: ADME, organism-based; conditions: in vivo
Method in brief: (§1)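 Plasma separated within 1 h and stored at −70°C. Deproteinised with 10% perchloric acid, then reversed-phase C18 HPLC with UV detection at 266 nm. AUC by trapezoidal method extrapolated to infinity; mean±SD.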

Homo sapiens [2] = assay: Cmax in healthy Chinese subject (8 subjects) with homozygous wild type NAT2 genotype assessed as N-acetylisoniazid at 300 mg, po administered after overnight fast by HPLC method; type: ADME, organism-based; set-up: dose 300 mg, route oral; conditions: in vivo
Homo sapiens [3] = assay: AUC in healthy Chinese subject (8 subjects) with homozygous wild type NAT2 genotype assessed as N-acetylisoniazid at 300 mg, po administered after overnight fast by HPLC method; type: ADME, organism-based; conditions: in vivo; method in brief: as §1
[4] = Clearance in healthy Chinese subject (8 subjects) with homozygous mutant of NAT2 genotype at 300 mg, po administered after overnight fast by HPLC method; type: ADME, organism-based; conditions: human, in vivo
[5] = Cmax in healthy Chinese subject (8 subjects) with homozygous mutant of NAT2 genotype at 300 mg, po administered after overnight fast by HPLC method; type: ADME, organism-based; set-up: dose 300 mg, route oral; conditions: human, in vivo
[6] = Clearance in healthy Chinese subject (8 subjects) with homozygous wild type NAT2 genotype at 300 mg, po administered after overnight fast by HPLC method; type: ADME, organism-based; conditions: human, in vivo
[7] = system: Mycobacterium tuberculosis; assay: Antitubercular activity against Mycobacterium tuberculosis in tuberculosis patient assessed as compound level in serum required to cause 90% maximum early bactericidal activity at 0.2 to 12 mg/kg after 2 hrs; type: functional
Homo sapiens [8] = assay: Clearance in healthy Chinese subject (8 subjects) with heterozygous mutant of NAT2 genotype assessed as N-acetylisoniazid at 300 mg, po administered after overnight fast by HPLC method; type: ADME, organism-based; conditions: in vivo
Homo sapiens [9] = assay: Cmax in healthy Chinese subject (8 subjects) with heterozygous mutant of NAT2 genotype assessed as N-acetylisoniazid at 300 mg, po administered after overnight fast by HPLC method; type: ADME, organism-based; set-up: dose 300 mg, route oral; conditions: in vivo
Homo sapiens [10] = assay: AUC in healthy Chinese subject (8 subjects) with heterozygous mutant of NAT2 genotype assessed as N-acetylisoniazid at 300 mg, po administered after overnight fast by HPLC method; type: ADME, organism-based; conditions: in vivo; method in brief: as §1
[11] = Cmax in healthy Chinese subject (8 subjects) with homozygous wild type NAT2 genotype at 300 mg, po administered after overnight fast by HPLC method; type: ADME, organism-based; set-up: dose 300 mg, route oral; conditions: human, in vivo
Homo sapiens [12] = assay: AUC in healthy Chinese subject (8 subjects) with heterozygous mutant of NAT2 genotype at 300 mg, po administered after overnight fast by HPLC method; type: ADME, organism-based; conditions: in vivo; method in brief: as §1
Homo sapiens [13] = assay: Cmax in healthy Chinese subject (8 subjects) with homozygous mutant of NAT2 genotype assessed as N-acetylisoniazid at 300 mg, po administered after overnight fast by HPLC method; type: ADME, organism-based; set-up: dose 300 mg, route oral; conditions: in vivo
Homo sapiens [14] = assay: AUC in healthy Chinese subject (8 subjects) with homozygous mutant of NAT2 genotype at 300 mg, po administered after overnight fast by HPLC method; type: ADME, organism-based; conditions: in vivo; method in brief: as §1
[15] = Cmax in healthy Chinese subject (8 subjects) with heterozygous mutant of NAT2 genotype at 300 mg, po administered after overnight fast by HPLC method; type: ADME, organism-based; set-up: dose 300 mg, route oral; conditions: human, in vivo
Homo sapiens [16] = assay: AUC in healthy Chinese subject (8 subjects) with homozygous wild type NAT2 genotype at 300 mg, po administered after overnight fast by HPLC method; type: ADME, organism-based; conditions: in vivo; method in brief: as §1
[17] = Clearance in healthy Chinese subject (8 subjects) with heterozygous mutant of NAT2 genotype at 300 mg, po administered after overnight fast by HPLC method; type: ADME, organism-based; conditions: human, in vivo
Homo sapiens [18] = assay: Clearance in healthy Chinese subject (8 subjects) with homozygous mutant of NAT2 genotype assessed as N-acetylisoniazid at 300 mg, po administered after overnight fast by HPLC method; type: ADME, organism-based; conditions: in vivo
[19] = system: Mycobacterium tuberculosis; assay: Antitubercular activity against Mycobacterium tuberculosis in tuberculosis patient assessed as compound AUC (0 to infinity) required to cause 90% maximum early bactericidal activity at 0.2 to 12 mg/kg; type: functional, organism-based
Homo sapiens [20] = assay: Clearance in healthy Chinese subject (8 subjects) with homozygous wild type NAT2 genotype assessed as N-acetylisoniazid at 300 mg, po administered after overnight fast by HPLC method; type: ADME, organism-based; conditions: in vivo

Which results are given for `NNC(=O)c1ccncc1` [ISONIAZID]?
AUC (Homo sapiens [1]): 19.8 mg·h/L; Cmax (Homo sapiens [2]): 5.59 mg/L; AUC (Homo sapiens [3]): 42.2 mg·h/L; CL/F [4]: 130 mL/min; Cmax [5]: 8280 ng/mL; CL/F [6]: 501 mL/min; Activity [7]: 2.19 µg/mL; CL (Homo sapiens [8]): 8.03 L/h; Cmax (Homo sapiens [9]): 3.99 mg/L; AUC (Homo sapiens [10]): 38 mg·h/L; Cmax [11]: 4930 ng/mL; AUC (Homo sapiens [12]): 16.3 mg·h/L; Cmax (Homo sapiens [13]): 1.38 mg/L; AUC (Homo sapiens [14]): 42.2 mg·h/L; Cmax [15]: 5720 ng/mL; AUC (Homo sapiens [16]): 10.3 mg·h/L; CL/F [17]: 320 mL/min; CL (Homo sapiens [18]): 16.07 L/h; AUC [19]: 10500 ng·h/mL; CL (Homo sapiens [20]): 7.4 L/h
